Laboratory results published in ChEMBL document CHEMBL3751849, “Design, Synthesis, and Biological Characterization of Novel Mitochondria Targeted Dichloroacetate-Loaded Compounds with Antileukemic Activity” (J Med Chem, 2016).
Activity calls are given as the source filed them. The rule behind the calls is not given here.

Assays:
[1] = test system: JVM-2; test: Induction of apoptosis in human JVM2 cells assessed as early apoptotic cells at 300 uM after 48 hrs by annexin V-FITC/PI-staining based FACS analysis (reference value: 1.6%); type: functional
[2] = test system: PBMC; test: Cytotoxicity against human PBMC cells after 48 hrs by MTT assay; type: cell-based
Outline: (§1)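 Cells seeded at 1 × 10^6 cells/mL. JVM-2, MAVER and HL-60 were grown in RPMI-1640; MEC-1 and MEC-2 were grown in IMDM. Primary cells were grown in RPMI-1640. All media carried 10% FBS, L-glutamine and penicillin/streptomycin. Test agents were added at 3–300 μM, and DCA at 1–30 mM.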

[3] = (§2) Cytotoxicity against human Maver1 cells after 48 hrs by MTT assay; type: functional, cell-based; conditions: Maver1, 48 h; outline: as §1
[4] = test system: Maver1; test: as §2; type: functional, cell-based; outline: as §1
[5] = (§3) Cytotoxicity against human HL60 cells after 48 hrs by MTT assay; type: functional, cell-based; conditions: HL-60, 48 h; outline: as §1
[6] = test system: HL-60; test: as §3; type: functional, cell-based; outline: as §1
[7] = test system: Leukemia cell; test: Reduction in basal oxygen consumption rate of mitochondria in human leukemia cells at 300 uM after 3 hrs by seahorse analyzer; type: functional
Outline: (§4)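 Leukemic cells were treated for 3 h at 300 μM, then plated at 3 × 10^5 cells/well on poly-L-lysine. They were held 1 h at 37 °C without CO2 and run on an XFe96 Mito stress test. Additions were made sequentially: oligomycin 1.0 μM, FCCP 1.0 μM, then antimycin A plus rotenone at 1.0 μM each. OCR was expressed as pmol O2/min and normalized to cell number. Coupling efficiency and spare capacity were calculated after subtracting non-mitochondrial OCR. Data are from six independent experiments.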

[8] = (§5) Cytotoxicity against human JVM2 cells after 48 hrs by MTT assay; type: functional, cell-based; conditions: JVM-2, 48 h; outline: as §1
[9] = test system: JVM-2; test: as §5; type: functional, cell-based; outline: as §1
[10] = (§6) Cytotoxicity against human MEC2 cells after 48 hrs by MTT assay; type: functional, cell-based; conditions: MEC2, 48 h; outline: as §1
[11] = test system: MEC2; test: as §6; type: functional, cell-based; outline: as §1
[12] = test system: Leukemia cell; test: Reduction in mitochondrial spare respiratory capacity in human leukemia cells pretreated at 300 uM for 3 hrs followed by antimycin A/rotenone addition by seahorse analyzer; type: functional, cell-based; outline: as §4
[13] = test system: Leukemia cell; test: Reduction in mitochondrial coupling efficiency in human leukemia cells pretreated at 300 uM for 3 hrs followed by antimycin A/rotenone addition by seahorse analyzer; type: functional, cell-based; outline: as §4
[14] = Upregulation of p21 mRNA expression in human primary B-CLL cells at 300 uM after 24 to 48 hrs by qRT-PCR analysis; type: functional, cell-based
[15] = Induction of apoptosis in human primary B-CLL cells assessed as early apoptotic cells at 300 uM after 48 hrs by annexin V-FITC/PI-staining based FACS analysis (reference value: 10.7%); type: functional
[16] = test system: Plasma; test: Drug metabolism in BALB/c mouse plasma at 57 mg/kg, sc after >5 hrs by HPLC-MS analysis; type: ADME, organism-based; conditions: in vivo
Outline: (§7)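 Female BALB/c mice, 8 weeks old (n = 12), received one sc dose of 57 mg/kg in 200 μL PBS/25% DMSO. Tail-vein blood was drawn at 1, 2.5, 4, 5.5, 7, 16 and 24 h, and plasma was stored at −80 °C. Plasma (100 μL) was diluted in 300 μL acetonitrile/water/TFA and filtered. It was then analysed by nano-HPLC-MS on a C-18 column, using a 15-min water-to-acetonitrile gradient with 0.1% formic acid.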

[17] = test system: Plasma; test: Metabolic stability in BALB/c mouse plasma assessed as compound remaining at 57 mg/kg, sc after >5 hrs by HPLC-MS analysis; type: ADME, organism-based; conditions: in vivo; outline: as §7
[18] = test system: Leukemia cell; test: Reduction in maximal oxygen consumption rate of mitochondria in human leukemia cells pretreated at 300 uM for 3 hrs followed by FCCP addition by seahorse analyzer; type: functional; outline: as §4
[19] = Cell cycle arrest in human JVM2 cells assessed as accumulation at S phase at 300 uM after 48 hrs by BrdU/PI-staining based FACS analysis (reference value: 40%); type: functional; conditions: JVM-2
[20] = test system: JVM-2; test: Induction of apoptosis in human JVM2 cells assessed as late apoptotic cells at 300 uM after 48 hrs by annexin V-FITC/PI-staining based FACS analysis (reference value: 11%); type: functional
[21] = Induction of apoptosis in human primary B-CLL cells assessed as late apoptotic cells at 300 uM after 48 hrs by annexin V-FITC/PI-staining based FACS analysis (reference value: 8.5%); type: functional
[22] = test system: B-CLL; test: Induction of p21 protein level in human primary B-CLL cells at 300 uM after 24 to 48 hrs by Western blot analysis; type: functional, cell-based
Outline: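 Primary B-CLL patient cells treated 24 or 48 h, lysed and analysed by Western blot using anti-p21 (C-19) antibody to detect p21 protein induction.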

[23] = test system: MEC1; test: (§8) Cytotoxicity against human MEC1 cells after 48 hrs by MTT assay; type: functional, cell-based; outline: as §1
[24] = as §8; type: functional, cell-based; conditions: MEC1, 48 h; outline: as §1
[25] = test system: Plasma; test: Retention time in BALB/c mouse plasma at 57 mg/kg, sc after 4 hrs by HPLC-MS analysis; type: ADME, organism-based; conditions: in vivo; outline: as §7
[26] = Cytotoxicity against human MEC2 cells at 3 to 300 uM after 48 hrs by MTT assay; type: cell-based; conditions: mec2, 48 h; outline: as §1
[27] = Cytotoxicity against human Maver1 cells at 3 to 300 uM uM after 48 hrs by MTT assay; type: cell-based; conditions: maver1, 48 h; outline: as §1
[28] = Cytotoxicity against human MEC1 cells at 3 to 300 uM after 48 hrs by MTT assay; type: cell-based; conditions: mec1, 48 h; outline: as §1
[29] = Cytotoxicity against human HL60 cells at 3 to 300 uM after 48 hrs by MTT assay; type: cell-based; conditions: hl-60, 48 h; outline: as §1
[30] = Cytotoxicity against human JVM2 cells at 3 to 300 uM after 48 hrs by MTT assay; type: cell-based; conditions: jvm-2, 48 h; outline: as §1
[31] = test system: JVM-2; test: Induction of apoptosis in human JVM2 cells assessed as late apoptotic cells at 10 mM after 48 hrs by annexin V-FITC/PI-staining based FACS analysis (reference value: 11%); type: functional
Outline: (§9)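 JVM-2 cells seeded at 1 × 10^6 cells/mL in RPMI-1640 with 10% FBS and treated 48 h. Annexin V-FITC/PI staining read by flow cytometry, giving percentage of apoptotic leukemic cells. Mean ± SD of at least three independent experiments; p < 0.05 versus untreated cultures.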

[32] = Cell cycle arrest in human JVM2 cells assessed as accumulation at S phase at 30 mM after 48 hrs by BrdU/PI-staining based FACS analysis (reference value: 40%); type: functional; conditions: JVM-2
[33] = Induction of apoptosis in human primary B-CLL cells assessed as late apoptotic cells at 30 mM after 48 hrs by annexin V-FITC/PI-staining based FACS analysis (reference value: 8.5%); type: functional
[34] = Induction of apoptosis in human primary B-CLL cells assessed as early apoptotic cells at 30 mM after 48 hrs by annexin V-FITC/PI-staining based FACS analysis (reference value: 10.7%); type: functional
[35] = test system: JVM-2; test: Induction of apoptosis in human JVM2 cells assessed as early apoptotic cells at 10 mM after 48 hrs by annexin V-FITC/PI-staining based FACS analysis (reference value: 1.6%); type: functional; outline: as §9
[36] = Cytotoxicity against human MEC2 cells at 30 uM after 48 hrs by MTT assay; type: cell-based; conditions: mec2, 48 h; outline: as §1
[37] = Cytotoxicity against human MEC1 cells at 30 uM after 48 hrs by MTT assay; type: cell-based; conditions: mec1, 48 h; outline: as §1
[38] = Cytotoxicity against human HL60 cells at 30 uM after 48 hrs by MTT assay; type: cell-based; conditions: hl-60, 48 h; outline: as §1
[39] = Cytotoxicity against human Maver1 cells at 30 uM after 48 hrs by MTT assay; type: cell-based; conditions: maver1, 48 h; outline: as §1
[40] = Cytotoxicity against human JVM2 cells at 30 uM after 48 hrs by MTT assay; type: cell-based; conditions: jvm-2, 48 h; outline: as §1

Structure (SMILES) | Activity [1] | IC50 [3] | IC50 [5] | Activity [7] | IC50 [8] | IC50 [10] | Activity [14] | Activity [19] | Activity [20] | Activity [22] | IC50 [24] | Activity [26] | Activity [27] | Activity [28] | Activity [29] | Activity [30] | other results
O=C(NCCN(CCNC(=O)C(Cl)Cl)CCNC(=O)C(Cl)Cl)C(Cl)Cl | 1.1% | 550 µM | 340 µM | Active | 410 µM | 370 µM | Active | 22% | 25.5% | Active | 400 µM | – | – | – | – | – | IC50 [2]: 1260 µM; Activity [4]: Dose-dependent effect; Activity [6]: Dose-dependent effect; Activity [9]: Dose-dependent effect; Activity [11]: Dose-dependent effect; Activity [12]: Active; Activity [13]: Active; Activity [15]: 14.4%; Drug metabolism [16]: metabolite_notdetected; Stability [17]: Stable; Activity [18]: Active; Activity [21]: 42.8%; Activity [23]: Dose-dependent effect; Retention_time [25]: 0.455 min
CC(C)(C)OC(=O)NCC[N+](C)(CCNC(=O)OC(C)(C)C)CCNC(=O)OC(C)(C)C.[I-] | – | – | – | – | – | – | – | – | – | – | – | Non-toxic | Non-toxic | Non-toxic | Non-toxic | Non-toxic | –
O=C(O)C(Cl)Cl [DICHLOROACETIC ACID] | – | 11800 µM | 13900 µM | – | 11500 µM | 12200 µM | Active | – | – | Active | 8290 µM | – | – | – | – | – | Activity [31]: 26.8%; Activity [32]: 15%; Activity [33]: 45.4%; Activity [34]: 20.7%; Activity [35]: 2.8%
C[N+](CCNC(=O)C(Cl)Cl)(CCNC(=O)C(Cl)Cl)CCNC(=O)C(Cl)Cl | – | – | – | inactive | – | – | – | – | – | – | – | – | – | – | – | – | –
CC(C)(C)OC(=O)NCCN(CCNC(=O)OC(C)(C)C)CCNC(=O)OC(C)(C)C | 1.3% | – | – | – | – | – | – | 41% | 10.9% | – | – | Non-toxic | Non-toxic | Non-toxic | Non-toxic | Non-toxic | –
CC(=O)OCC(COC(C)=O)(COC(C)=O)NC(=O)CCCCC[P+](c1ccccc1)(c1ccccc1)c1ccccc1.[Br-] | – | – | – | – | – | – | – | – | – | – | – | – | – | – | – | – | Activity [36]: Toxic; Activity [37]: Toxic; Activity [38]: Toxic; Activity [39]: Toxic; Activity [40]: Toxic
